Data published in ChEMBL document CHEMBL5715947 (Blood Cancer J, 2011).
The source made the active and inactive calls. The calls are words filed in the database; no cut-off is given here.

Experiments:
MV4-11 [1] = experiment: Induction of apoptosis in human MV4-11 cells harboring FLT3-ITD mutant assessed as increase in early apoptotic cells after 48 hrs by AnnexinV-FITC/Propidium iodide staining based flow cytometric analysis; format: functional, cell-based; conditions: dose 0.03-0.15 µM
MV4-11 [2] = experiment: Induction of apoptosis in human MV4-11 cells harboring FLT3-ITD mutant assessed as increase in early apoptotic cells after 72 hrs by AnnexinV-FITC/Propidium iodide staining based flow cytometric analysis; format: functional, cell-based; conditions: dose 0.03-0.15 µM
MV4-11 [3] = experiment: Induction of apoptosis in human MV4-11 cells harboring FLT3-ITD mutant assessed early apoptotic cells at 0.03 uM after 48 hrs by AnnexinV-FITC/Propidium iodide staining based flow cytometric analysis (reference value: 11.84 %); format: functional
MV4-11 [4] = experiment: Induction of apoptosis in human MV4-11 cells harboring FLT3-ITD mutant assessed late apoptotic cells at […] after 48 hrs by AnnexinV-FITC/Propidium iodide staining based flow cytometric analysis (reference value: 1.56 %); format: functional; conditions: dose 0.15 µM
MV4-11 [5] = experiment: Induction of apoptosis in human MV4-11 cells harboring FLT3-ITD mutant assessed late apoptotic cells at 0.03 uM after 72 hrs by AnnexinV-FITC/Propidium iodide staining based flow cytometric analysis (reference value: 1.48 %); format: functional
MV4-11 [6] = experiment: Induction of apoptosis in human MV4-11 cells harboring FLT3-ITD mutant assessed necrotic cells at 0.03 uM after 72 hrs by AnnexinV-FITC/Propidium iodide staining based flow cytometric analysis (reference value: 0.53 %); format: functional
MOLM-13 [7] = experiment: Induction of cell cycle arrest in human MOLM-13 cells harboring FLT3-ITD mutant assessed increase in cell accumulation at G1 phase after 24 hrs by Propidium iodide staining based flow cytometric analysis; format: functional
Procedure, shortened: (§1)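 Cells then fixed in ice-cold 70% ethanol, stained with 20 ng/ml propidium iodide, and cell-cycle phases measured by flow cytometry.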

MV4-11 [8] = experiment: Induction of cell cycle arrest in human MV4-11 cells harboring FLT3-ITD mutant assessed decrease in cell accumulation at S phase after 24 hrs by Propidium iodide staining based flow cytometric analysis; format: functional; procedure, shortened: as §1
MOLM-13 [9] = experiment: Induction of cell cycle arrest in human MOLM-13 cells harboring FLT3-ITD mutant assessed decrease in cell accumulation at S phase after 24 hrs by Propidium iodide staining based flow cytometric analysis; format: functional; procedure, shortened: as §1
RS4-11 = experiment: Antiproliferative activity against human RS4-11 cells assessed as reduction in cell viability incubated for 48 hr by CellTiter-Glo assay; format: functional, cell-based; conditions: RS4-11, 48 h
[10] = Antiproliferative activity against relapsed human derived M5b Fab type Acute myeloid leukemic cells assessed as reduction in cell viability incubated for 48 hr by CellTiter-Glo assay; format: functional, cell-based; conditions: Leukemia cell
Procedure, shortened: (§2)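 Primary AML peripheral blood or bone marrow mononuclear cells thawed and expanded ex vivo; blasts counted between day 10 and 13, characterised by CD123 FACS and FLT3 genotyping. Blasts treated 48 h; proliferation IC50 read by CellTiter-Glo.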

[11] = Antiproliferative activity against relapsed human derived M5b Fab type Acute myeloid leukemic cells harboring FLT3-ITD mutant assessed as reduction in cell viability incubated for 48 hr by CellTiter-Glo assay; format: functional, cell-based; conditions: Leukemia cell; procedure, shortened: as §2
[12] = Antiproliferative activity against relapsed human derived Acute myeloid leukemic cells assessed as reduction in cell viability incubated for 48 hr by CellTiter-Glo assay; format: functional, cell-based; conditions: Leukemia cell; procedure, shortened: as §2
MOLM-13 [13] = experiment: Antitumor activity against human MOLM-13 cells harboring FLT-3 ITD mutant xenografted in BALB/c nude mouse assessed as decrease in phosphorylated STAT5 at Y694 residue at 150 mg/kg, po measured after 3 hrs by Western blot analysis; format: functional, organism-based
Procedure, shortened: (§3)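 Mice bearing s.c. MOLM-13 xenografts given a single oral dose of 150 mg/kg. Tumours harvested at 3 h; lysates immunoblotted for phospho-FLT3, -STAT3, -STAT5, -Akt and total actin.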

MOLM-13 [14] = experiment: Antitumor activity against human MOLM-13 cells harboring FLT-3 ITD mutant xenografted in BALB/c nude mouse assessed as decrease in phosphorylated FLT3 at Y591 residue at 150 mg/kg, po measured after 3 hrs by Western blot analysis; format: functional, organism-based; procedure, shortened: as §3
MOLM-13 [15] = experiment: Antitumor activity against human MOLM-13 cells harboring FLT-3 ITD mutant xenografted in BALB/c nude mouse assessed as decrease in phosphorylated STAT3 at Y704 residue at 150 mg/kg, po measured after 3 hrs by Western blot analysis; format: functional, organism-based; procedure, shortened: as §3
MOLM-13 [16] = experiment: Antitumor activity against human MOLM-13 cells harboring FLT-3 ITD mutant xenografted in BALB/c nude mouse assessed as decrease in phosphorylated […] residue at 150 mg/kg, po measured after 3 hrs by Western blot analysis; format: functional, organism-based; procedure, shortened: as §3
MV4-11 [17] = experiment: Antitumor activity against human MV4-11 cells harboring FLT-3 ITD mutant xenografted in BALB/c nude mouse assessed as tumor growth inhibition at 25 mg/kg, po administered daily for 21 days relative to control; format: functional; conditions: MV4-11, 504 h, time 21 day, read-out: TGI
Procedure, shortened: (§4)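 Female BALB/c nude mice implanted s.c. in right flank with 1 × 10^7 MV4-11 cells in serum-free medium mixed 1:1 with Matrigel. Randomised on day 11 at mean 146–150 mm3 (n=10/group); oral hydrochloride salt once daily for 21 days in 0.5% methylcellulose/0.1% Tween-80. Doses are free-base equivalents; caliper twice weekly; ANOVA with Dunnett's test.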

MV4-11 [18] = experiment: Antitumor activity against human MV4-11 cells harboring FLT-3 ITD mutant xenografted in BALB/c nude mouse assessed as tumor growth inhibition at 100 mg/kg, po administered daily for 21 days relative to control; format: functional; conditions: MV4-11, 504 h, time 21 day, read-out: TGI; procedure, shortened: as §4
MOLM-13 [19] = experiment: Antitumor activity against human MOLM-13 cells harboring FLT-3 ITD mutant xenografted in BALB/c nude mouse assessed as tumor growth inhibition at 50 mg/kg, po bid administered daily for 7 days relative to control; format: functional; conditions: MOLM-13, 168 h, time 7 day, read-out: TGI
Leukemia cell = experiment: Induction of cell cycle arrest in human derived Acute myeloid leukemic cells assessed as increase in cell accumulation at G1 phase at 0.47 uM after 48 hrs by Propidium iodide staining based flow cytometric analysis

- IC50 (RS4-11): 930 nM
SMILES: C1=N/C2=N/c3ccc(OCCN4CCCC4)c(c3)COC/C=C/COCc3cccc(c3)C(=C1)N2 [PACRITINIB]
- Activity (MV4-11 [1]): Dose-Dependent Effect
- Activity (MV4-11 [2]): Dose-Dependent Effect
- Activity (MV4-11 [3]): 24.5%
- Activity (MV4-11 [4]): 20.83%
- Activity (MV4-11 [5]): 3.74%
- Activity (MV4-11 [6]): 1.06%
- Activity (MOLM-13 [7]): Dose-Dependent Effect
- Activity (MV4-11 [8]): Dose-Dependent Effect
- Activity (MOLM-13 [9]): Dose-Dependent Effect
- IC50 [10]: 460 nM
- IC50 [11]: 250 nM
- IC50 [12]: 1330 nM
- Activity (MOLM-13 [13]): Active
- Activity (MOLM-13 [14]): Active
- Activity (MOLM-13 [15]): Active
- Activity (MOLM-13 [16]): Active
- inhibition in vivo at 25 mg/kg (MV4-11 [17]): 38%
- inhibition in vivo at 100 mg/kg (MV4-11 [18]): 121%
- inhibition in vivo at 50 mg/kg (MOLM-13 [19]): 15%
- Activity (Leukemia cell): Active
